# Screening results as filed in PubChem.
# MPTP inh: mitochondrial permeability transition pore inhibitors, primary screen, biochemical, isolated mouse mitochondria, absorbance; Ca2+ swelling absorbance, 30 min; inhibition, % at 10 µM; actives 1.4% (n = 360,000);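 active = inhibition of 50% or more, scaled per plate between neutral and stimulator controls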;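 also: 0% = DMSO wells given calcium and 100% = 1 mM EGTA wells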
# L major viab: Leishmania major promastigote growth inhibition, primary screen. Leishmania major promastigotes, resazurin fluorescence viability. inhibition, % at 10 µM. actives 9% (n = 200,000); in the data active = inhibition above about 50%;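 also: promastigotes grown with compound for 44 hours at 28 °C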
# T cruzi repl: inhibitors of intracellular T. cruzi growth, primary screen, luminescence, NIH3T3 host cells | actives 1.4% (n = 300,000) | T. cruzi beta-gal in NIH3T3, 90 h | AID 1885, 2009 | inhibition, % (test concentration not listed);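 active = mean inhibition across valid replicates above about 55%, limit read from the data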;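 also: signal also drops with host cell toxicity which is not excluded here; 0% = plate median of DMSO wells and 100% = zero luminescence signal; higher percent means less beta-gal luminescence so fewer parasites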
#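 Assay system: NIH/3T3 fibroblasts plus reporter T. cruzi. Amount: NIH/3T3 cells, 5,000 per well. Buffer or medium: DMEM, 2% fetal bovine serum. Doses: compound pinned at 50 nL/well, DMSO. Schedule: ≥90 h infection period, 3 h prior cell attachment. Signal: luminescent β-galactosidase signal after 60 min lysis. Read-out: parasite load inhibition, %.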
# DTT redox prof: compounds producing H2O2 with reducing agent – biochemical, NIH compound library profiling, artefact control for MLSCN library redox annotation, primary screen. DTT-dependent redox cycling H2O2, phenol red/HRP absorbance; 100% = 100 µM peroxide control, 0% = buffer. AID 878, 2007. actives 0.03% (n = 200,000). activation, % at 10 µM;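 active = activation of at least 50% relative to the plate's high and low controls in the primary single-dose screen; inactive = activation below 50%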;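 also: compound incubated with DTT at 0.8 mM final as the reducing agent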
# Lipid droplet: inhibitors of hepatocyte lipid droplet formation, primary screen, imaging, high-throughput imaging, BODIPY stain. AID 1656, 2009. inhibition, % at 6.5 µM. actives 0.4% (n = 240,000). AML12 mouse hepatocytes, oleate lipid droplets;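 active = lipid droplet intensity inhibited by at least 50%, with more than 500 cells counted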
#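 Assay system: AML12 mouse liver cells | Compound dosing: One dose, 6.5 µM compound | Read-out basis: Droplet intensity reduction, % inhibition | Measured by: Fluorescence imaging, 20x objective, two fields per well | Schedule: Overnight treatment with compound plus oleate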
# Starred values were filed as active, the others as inactive; nt = not tested or not shown. The sample as a whole holds a higher share of hits than the screen did.
SMILES,MPTP inh,L major viab,T cruzi repl,DTT redox prof,Lipid droplet
CCOC(=O)N1CCN(C(=O)c2oc3ccc(S(=O)(=O)N4CCCCCC4)cc3c2C)CC1,2,14,65*,1,-8
C=CCn1c(SCc2cc(=O)n3cc(C)ccc3n2)nnc1-c1cccc(C)c1,3,52*,-5,0,-6
Cc1ccc(S(=O)(=O)c2c(C)cc(C)[nH]c2=O)cc1,0,nt,-3,nt,0
COc1ccccc1C1(CCNS(=O)(=O)c2ccc(C)cc2)CCOC(C(C)C)C1 (stereo unspecified),1,83*,21,1,-22
CCN(CC)c1ccc(Nc2nc(N3CCOCC3)c3ccccc3n2)cc1,29,97*,44,1,-37
CCCn1c(N)c(C(=O)CN(C)CC(=O)Nc2c(Cl)cccc2Cl)c(=O)[nH]c1=O,-1,nt,nt,nt,nt
CN(C(=O)COC(=O)C(C)(C)Oc1ccc(Cl)cc1)c1c(N)n(Cc2ccccc2)c(=O)[nH]c1=O,-1,nt,-19,nt,nt
COc1ccc2c3c(c(=O)oc2c1OCC(=O)O)CCCC3,0,61*,0,-1,20
CCN1CCCC1CNCc1cc(OC)c(OC)c(OC)c1 (stereo unspecified),3,0,6,0,5
CCc1cccc2sc(N3CCN(C(=O)c4ccc([N+](=O)[O-])o4)CC3)nc12,-1,nt,64*,nt,nt
O=C(CSc1nc2c(c(C(F)(F)F)n1)CCc1ccccc1-2)NCc1ccccc1,0,-4,33,2,12
C/C(=N\Nc1nc2ccccc2[nH]1)c1ccccn1,-1,nt,42,nt,-191
COc1cc(C=C(c2nc3ccccc3s2)c2nc3ccccc3s2)cc(OC)c1O,-1,95*,-4,0,5
CN(C)CC/C=C1\c2cc(Cl)ccc2Sc2cc(F)c(F)cc21,1,nt,21,nt,nt
Cc1c(Cl)ccc2c(C(=O)NCCCn3nccc3C)cc(-c3ccccn3)nc12,1,nt,17,nt,6
Cc1ccc(-n2c(CCc3ccccc3)nnc2SCC(=O)NCc2ccccc2)cc1C,2,54*,14,0,1
Oc1ccc(CNc2ccccc2F)c2cccnc12,2,73*,20,8,nt
COC(=O)c1ccc(NC2c3ncccc3C(=O)N2Cc2cccs2)cc1 (stereo unspecified),0,0,-16,0,-15
CN(c1cccc(NC(=O)CSc2ccc(Cl)cc2)c1)S(C)(=O)=O,8,74*,11,0,7
CC1=NN(c2ccccc2)C(=O)/C1=C/c1cccs1,21,11,0,0,1
Oc1ccc(/C=N/Nc2ncc(Br)cn2)c(O)c1,1,99*,-8,0,-3
O=C(CSc1nc2ccccc2o1)N1CCN(S(=O)(=O)c2ccc3ccccc3c2)CC1,1,20,-11,2,14
CCC(c1nnnn1Cc1ccc2c(c1)OCO2)N1CCN(c2ccc(OC)cc2)CC1 (stereo unspecified),-2,71*,14,1,nt
COc1ccc(-n2c(=O)c3ccccc3n(Cc3ccccc3F)c2=O)cc1OC,0,7,2,0,-10
O=C(CN1C(=O)/C(=C2\SC(=S)N(C3CCS(=O)(=O)C3)C2=O)c2ccccc21)Nc1ccccc1 (stereo unspecified),15,91*,nt,1,-2
SMILES,MPTP inh,L major viab,T cruzi repl,DTT redox prof,Lipid droplet
CN(c1ccccc1)S(=O)(=O)c1ccc(NC(=O)c2ccc(-c3ccccc3)cc2)cc1,25,97*,47,3,nt
CCCCN1C(=O)/C(=C2\SC(N3CCCCC3)=NC2=O)c2ccccc21,6,51*,44,2,nt
O=C(c1ccc(CN2CCOCC2)cc1)N1CCC(Cc2ccccc2)CC1,0,87*,18,-1,nt
COc1cccc(C2SCC(=O)N2c2ccc(Cl)cc2)c1OC (stereo unspecified),-2,67*,13,0,12
CCCCNC(=O)C(=O)Nc1cc2c3c(c1)CCC(=O)N3CCC2,0,nt,-14,nt,12
Cc1cc(C(=O)CN2C(=O)C(=O)N(Cc3ccccc3)C2=O)c(C)n1CC1COc2ccccc2O1 (stereo unspecified),0,3,1,-1,-21
COC(=O)C1=CN(Cc2ccc(OC)c(OC)c2)C=C(C(=O)OC)C1c1cccc(O)c1,1,nt,58*,nt,nt
N/C(=N\OC(=O)Oc1ccccc1)c1cccc([N+](=O)[O-])c1,3,59*,-8,0,4
CCCCC(=O)N(C)c1c(CC)nc2c(OCC(N)=O)cccn12,-1,nt,nt,nt,nt
O=C(Nc1ccc2c(c1)OCO2)C1CCN(C(=O)CSc2ncnc3ccccc23)CC1,8,79*,10,1,nt
Fc1cccc(/C=N/n2c(C3CCCCC3)n[nH]c2=S)c1,1,nt,8,nt,-7
Cc1ccc(-n2c(-c3ccccc3)c[n+]3c2CCC3)cc1,-1,98*,48,0,-12
CCOc1cccc(OCCNC2CCCC2)c1,-1,80*,-20,0,11
NC(N)=N/N=C/c1ccc2cccc(OCc3ccccc3)c2n1,13,nt,57*,nt,22
O=[N+]([O-])c1ccccc1/C=N/Nc1nccnc1Cl,-3,-5,-8,-4,nt
COc1ccc(CSc2nncn2C)cc1[N+](=O)[O-],1,52*,-21,0,0
C=CCNCCCCOc1ccc(OCc2ccccc2)cc1,-1,99*,43,0,27
Cc1ccc(NC(=O)CN2C(=O)/C(=C3\SC(=S)N(C4CCS(=O)(=O)C4)C3=O)c3ccccc32)cc1 (stereo unspecified),6,91*,nt,0,0
Cc1ccccc1CC1(CO)CCCN(Cc2ccccc2Cl)C1 (stereo unspecified),6,nt,21,nt,-34
COc1ccc(NC(=O)c2ccccc2OCc2ccc(F)cc2)c(OC)c1,-1,nt,13,nt,-7
N#C/C(=N\Nc1ccc(Cl)c(Cl)c1)C(=O)C1CC1,48,nt,-13,nt,6
CC(C(=O)N(C)Cc1ccccc1)N1CCN(C/C=C/c2ccccc2)CC1 (stereo unspecified),2,nt,60*,nt,-5
COc1ccccc1-n1nnnc1SC(C)C(=O)NC1CCCC1 (stereo unspecified),0,nt,-14,nt,nt
O=C(Nc1ccc(-c2csc(Nc3ccccc3)n2)cc1)c1cccc(C(F)(F)F)c1,1,nt,35,nt,7
O=C(c1ccc(-n2cccc2)cc1)N1CCN(Cc2ccccc2)CC1,1,75*,-14,1,nt
COc1ccc(C(=O)/C=C/c2ccccc2F)c(OC(=O)c2ccc([N+](=O)[O-])cc2)c1,0,91*,-5,0,nt
